Measured values: ChEMBL document CHEMBL1154555, “Antifungal and larvicidal compounds from the root bark of Cordia alliodora” (2000)
≈ marks a conversion by molar mass, not a printed value.

How the values were obtained:
[1] = tested on: Aedes aegypti; assay: Larvicidal activity against Aedes aegypti assessed as drug level required to kill instar II larvae after 24 hrs; type: functional
Outline: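 Geometric dilutions were made from 5 mg/mL DMSO stocks and added to tubes holding about 20 instar II A. aegypti larvae in tap water, to a final volume of 10 mL. Tubes were kept in darkness at 26-28 °C for 24 h. Larval lethality was scored under lab light, in duplicate.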

[2] = tested on: Candida albicans; assay: Antimicrobial activity against sCandida albicans assessed as drug level causing growth inhibition on silica gel TLC plate after 24 hrs; type: functional
Outline: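 Agar overlay bioautography: 10 µL of geometric dilutions from 5 mg/mL stocks were spotted on Si gel 60 F254 glass TLC plates. Plates were developed in petroleum ether-EtOAc (1:1) and dried, then overlaid with about 1 mm of molten malt agar carrying about 107 yeast cells/mL. Plates were incubated overnight at 30 °C, moist, then sprayed with MTT (2.5 mg/mL). The read-out was the minimal amount (µg) giving clear spots on purple, with a nystatin reference.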

[3] = tested on: Cladosporium cucumerinum; assay: Antimicrobial activity against Cladosporium cucumerinum assessed as drug level causing growth inhibition on silica gel TLC plate after 2-3 days
[4] = tested on: Cladosporium cucumerinum; assay: Antimicrobial activity against Cladosporium cucumerinum after 24 hrs by agar dilution method; type: functional
Outline: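 Geometric dilutions were made in DMSO from 3 mg/mL DMSO stocks and added to Sabouraud agar in sealed 24-well plates, with final DMSO ≤2%. A distilled-water suspension of C. cucumerinum was spread over the agar and incubated 24 h at 30 °C. The read-out was MIC (µg/mL), the average of duplicates, with no-compound growth controls and a nystatin reference.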

[5] = tested on: Candida albicans; assay: Antimicrobial activity against Candida albicans after 24 hrs by agar dilution method; type: functional, organism-based

C/C=C\c1cc(OC)c(OC)cc1OC [CIS-ASARONE]
Activity [1]: 25 µg/mL

CC(C)=CCCC(C)(O)/C=C\c1cc(O)ccc1O (stereo not drawn)
Activity [2]: >50 µg
Activity [3]: 5 µg
Activity [1]: >50 µg/mL
MIC [4]: 15 µg/mL (≈ 57.2 µM)

NYSTATIN
Activity [2]: 0.1 µg
MIC [4]: 1 µg/mL
MIC [5]: 1 µg/mL

COC(=O)CCc1cc(OC)c(OC)cc1OC
Activity [2]: >50 µg
Activity [3]: 5 µg
Activity [1]: 12.5 µg/mL
MIC [4]: 15 µg/mL (≈ 59 µM)

CC1=CC(=O)c2c(O)cccc2C1=O [PLUMBAGIN]
Activity [1]: 3 µg/mL
